For experiment [1], the target named is T1, tRNA (guanine-N(1)-)-methyltransferase (Pseudomonas aeruginosa (strain ATCC 15692 / DSM 22644 / CIP 104116 / JCM14847 / LMG 12228 / 1C / PRS 101 / PAO1), UniProt Q9HXQ1).
T1 sequence (Q9HXQ1 whole entry): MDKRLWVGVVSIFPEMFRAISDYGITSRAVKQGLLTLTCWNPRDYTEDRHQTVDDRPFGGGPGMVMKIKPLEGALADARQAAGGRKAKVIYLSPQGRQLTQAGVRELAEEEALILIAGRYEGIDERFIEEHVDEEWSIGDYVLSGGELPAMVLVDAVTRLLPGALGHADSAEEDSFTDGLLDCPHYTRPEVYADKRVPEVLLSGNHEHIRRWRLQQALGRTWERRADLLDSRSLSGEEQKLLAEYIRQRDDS
Briefly: Binding affinity to Pseudomonas aeruginosa tRNA (guanine(37)-N1)-methyltransferase (Leu5 to Asp25 residues) expressed in Escherichia coli BL21 (DE3) Rosetta T1R cells by surface plasmon resonance assay. The method in brief:
(§1)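 SPR at 25 °C. His-tagged TrmD (50 μg/mL) captured on an anti-His antibody surface (about 2200 RU), with a blank reference cell. Buffer: 50 mM Tris-HCl pH 8, 150 mM NaCl, 1 mM MgCl2, 1 mM DTT, 0.05% Tween-20. Analyte in 2-fold dilutions, injected lowest to highest at 30 μL/min, 30 s contact, 240 s dissociation. KD from steady-state affinity fit.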

The target of experiment [2] is T2, tRNA (guanine-N(1)-)-methyltransferase (Pseudomonas aeruginosa (strain ATCC 15692 / DSM 22644 / CIP 104116 / JCM14847 / LMG 12228 / 1C / PRS 101 / PAO1)) (UniProt Q9HXQ1).
T2 sequence (whole entry): T1 sequence (Q9HXQ1 whole entry)
Briefly: Binding affinity to Pseudomonas aeruginosa tRNA (guanine(37)-N1)-methyltransferase (Leu5 to Asp25 residues) expressed in Escherichia coli BL21 (DE3) Rosetta T1R cells assessed as association rate constant by surface plasmon resonance assay. The method in brief: as §1
A general note: Surface plasmon resonance follows binding to a sensor surface in real time, without labels.

Experiment [3] addresses T2, tRNA (guanine-N(1)-)-methyltransferase (Pseudomonas aeruginosa (strain ATCC 15692 / DSM 22644 / CIP 104116 / JCM14847 / LMG 12228 / 1C / PRS 101 / PAO1)). Briefly: Binding affinity to Pseudomonas aeruginosa tRNA (guanine(37)-N1)-methyltransferase (Leu5 to Asp25 residues) expressed in Escherichia coli BL21 (DE3) Rosetta T1R cells assessed as dissociation rate constant by surface plasmon resonance assay. The method in brief:
as §1

Experiment [4] shares this target. Briefly: Binding affinity to Pseudomonas aeruginosa tRNA (guanine(37)-N1)-methyltransferase (Leu5 to Asp25 residues) expressed in Escherichia coli BL21 (DE3) Rosetta T1R cells assessed as thermal stabilization of protein by measuring change in melting temperature at 0.1 mM by SYPRO orange based thermal shift assay. The method in brief:
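Thermal shift: 4 μM TrmD with 5× SYPRO Orange and ligand in 50 mM Tris-HCl pH 8, 150 mM NaCl, 1 mM MgCl2, 1 mM DTT, 0.05% Tween-20. Buffer-only control. Heated from 25 to 95 °C in a real-time PCR instrument, and Tm taken as the unfolding midpoint. Ligand levels: SAH 2 mM, inhibitors 0.1 mM.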

The subject of a further experiment is Pseudomonas aeruginosa. Briefly: Antibacterial activity against Pseudomonas aeruginosa PA14 incubated for 24 hrs by serial broth microdilution method. The format is functional, organism-based. The method in brief: (§2)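 Log-phase cultures from four colonies grown overnight at 37 °C, inoculated at ~5×10^5 cells/mL in cation-adjusted Mueller–Hinton broth with serially diluted compound. Grown 24 h at 37 °C, then OD600 read. MIC50/MIC90 are the concentrations giving 50%/90% growth inhibition relative to drug-free controls. Two independent experiments in duplicate.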
(In general: Dilution methods test growth across graded concentrations, often in twofold steps.)

In a further experiment the test system is Salmonella enteritidis. Briefly: Antibacterial activity against Salmonella enteritidis ATCC 13076 incubated for 24 hrs by serial broth microdilution method. Conditions: Salmonella enterica subsp. enterica serovar Enteritidis. The format is functional. The method in brief: as §2
Experiment [5] has as its system Escherichia coli. Briefly: Antibacterial activity against Escherichia coli BW25113 incubated for 24 hrs by serial broth microdilution method. The format is functional, organism-based. The method in brief: as §2
Experiment [6] has as its system Streptococcus pneumoniae. Briefly: Antibacterial activity against Streptococcus pneumoniae ATCC 49619 incubated for 24 hrs by serial broth microdilution method. As to conditions: ATCC 49619, 24 h. The format is functional. The method in brief: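 Cultured in MH medium plus 3% defibrinated sheep blood at 37 °C, 5% CO2. Log-phase inoculum ~5×10^5 cells/mL was exposed to serial compound dilutions for 24 h. MIC50/MIC90 are relative to drug-free controls. Two independent experiments in duplicate.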

For experiment [7], the system named is Escherichia coli. Briefly: Bactericidal activity against Escherichia coli BW25113 assessed as reduction in CFU at 1 to 4 times MIC90 incubated for 24 hrs. The format is functional, organism-based.
Experiment [8] concerns Streptococcus pneumoniae. Briefly: Bactericidal activity against Streptococcus pneumoniae ATCC 49619 assessed as reduction in CFU at 1 to 4 times MIC90 incubated for 24 hrs. The format is functional. Conditions: ATCC 49619, 24 h, read-out: MBC99.9.
The subject of experiment [9] is Mycobacterium tuberculosis. Briefly: Bactericidal activity against Mycobacterium tuberculosis H37Rv assessed as reduction in CFU at 1 to 4 times MIC90 incubated for 7 days. The format is functional. As to conditions: 168 h, read-out: MBC99.9. The method in brief: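 Then plated on complete 7H10 agar for CFU. Inoculum plated at time zero. MBC99.9 is a 1000-fold CFU reduction versus the time-zero inoculum.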

Experiment [10] in a line: Selectivity ratio of Kd for full length Staphylococcus aureus tRNA (guanine(37)-N1)-methyltransferase expressed in Escherichia coli BL21 (DE3) to Kd for Pseudomonas aeruginosa tRNA (guanine(37)-N1)-methyltransferase (Leu5 to Asp25 residues) expressed in Escherichia coli BL21 (DE3) Rosetta T1R cells.
Experiment [11] addresses T3, tRNA (guanine-N(1)-)-methyltransferase (Staphylococcus aureus (strain NCTC 8325 / PS 47)) (UniProt Q2FZ43).
T3 sequence (whole entry): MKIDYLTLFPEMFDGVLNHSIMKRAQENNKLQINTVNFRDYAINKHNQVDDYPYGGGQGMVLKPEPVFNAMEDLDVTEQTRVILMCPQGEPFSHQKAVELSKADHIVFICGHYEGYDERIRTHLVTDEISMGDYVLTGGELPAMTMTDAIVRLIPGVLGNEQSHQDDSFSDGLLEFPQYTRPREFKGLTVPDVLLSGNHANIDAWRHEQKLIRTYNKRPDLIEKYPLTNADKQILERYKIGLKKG
Briefly: Binding affinity to full length Staphylococcus aureus tRNA (guanine(37)-N1)-methyltransferase expressed in Escherichia coli BL21 (DE3) assessed as thermal stabilization of protein by measuring change in melting temperature at 0.1 mM by SYPRO orange based thermal shift assay.

pKd: −log10 of the molar value. ≈ marks a conversion by molar mass, not a printed value. Calls of active or inactive are those of the source. The rule behind the calls is not given here.

The pKd is −log10 of the Kd, conventionally taken in molar units. Higher therefore signals a small Kd. One may read the ΔTm as the shift of the melting midpoint relative to a reference. One may read the MIC50 as the lowest concentration that inhibits either 50% of growth or 50% of the strains tested, depending on the study. As usually defined, the MIC90 is the lowest concentration that inhibits either 90% of growth or 90% of the strains tested, depending on the study. For `CCCCCCCCNCc1ccc(CNC(=O)c2csc3nc[nH]c(=O)c23)cc1`, the negative logarithm of the Kd (pKd) in experiment [1] was 8.80. The Ka in experiment [2] was 1.35e+07 M⁻¹ s⁻¹. Moreover, the Kdiss in experiment [3] was found to be 0.0218 s⁻¹. Besides, in [4], the ΔTm stood at 12 °C. The MIC50 entry in the experiment with Pseudomonas aeruginosa, in the experiment with Salmonella enteritidis and in the experiment on Escherichia coli [5] was “inactive” each time. The MIC90 entry in the experiment with Pseudomonas aeruginosa, with Salmonella enteritidis and in the experiment with Escherichia coli [5] was “inactive” in each case. Besides, the MIC50 in the experiment with Streptococcus pneumoniae [6] was 60 µM (≈ 25.6 µg/mL). This compound registered an MIC90 in the experiment with Streptococcus pneumoniae [6] of 73 µM (≈ 31.1 µg/mL). Further, the MBC99.9 result with Escherichia coli [7] was “inactive”. Besides, the MBC (in the experiment on Streptococcus pneumoniae [8]; in [9]) was over 100 µM throughout.

For the compound `CCCCCCCCCCNCc1ccc(CNC(=O)c2csc3nc[nH]c(=O)c23)cc1`, the MIC50 entry in the experiment with Pseudomonas aeruginosa, in the experiment with Salmonella enteritidis and in the experiment on Escherichia coli [5] was “inactive” throughout. In addition, the MIC90 entry in the experiment on Pseudomonas aeruginosa, in the experiment on Salmonella enteritidis and in the experiment on Escherichia coli [5] was “inactive” each time. This compound came in with an MIC50 in the experiment on Streptococcus pneumoniae [6] of 34 µM (≈ 15.5 µg/mL). This compound showed an MIC90 in the experiment on Streptococcus pneumoniae [6] of 56 µM (≈ 25.5 µg/mL). Further, the MBC99.9 entry in the experiment with Escherichia coli [7] is “inactive”. In addition, the figures for the MBC (with Streptococcus pneumoniae [8]; in experiment [9]) were over 100 µM and 75 µM (≈ 34.1 µg/mL), respectively.

`NC1CCN(Cc2ccc(CNC(=O)c3csc4nc[nH]c(=O)c34)cc2)CC1` gave a pKd in experiment [1] of 7.04. Besides, the Ka in experiment [2] was 128000 M⁻¹ s⁻¹. In addition, in experiment [3], the Kdiss was 0.0117 s⁻¹. The results for the shift in melting temperature (ΔTm) in experiment [4] and in [11] were 4 to 29 °C and 1 to 13 °C, respectively. Also, in experiment [10], the Ratio lay in the range of 100 to 300.

These data come from ChEMBL document CHEMBL4373727, “Thienopyrimidinone Derivatives That Inhibit Bacterial tRNA (Guanine37-N1)-Methyltransferase (TrmD) by Restructuring the Active Site with a Tyrosine-Flipping Mechanism” (J Med Chem, 2019).
